Results: publication PMC9359405 (International Journal of Nanomedicine, 2022)

What was measured:
Format in all cases: in vivo, Wistar rats
MRP1 = assay: Immunohistochemistry of efflux proteins in brain tissue; conditions: intranasal 1.25 mg/kg, 14 days, score 0-12
[1] = Pharmacokinetics in blood and vital organs; conditions: for CL/F: gavage; for AUC(0-t) / Cmax / MRT last / Tmax / half-life: male, Wistar, rat, po
Summary of the method: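 Male Wistar rats (200±20 g) received the test compound as an aqueous solution by gavage. Five rats were sampled at each of 11 times from 5 min to 24 h, and blood and organs were collected and weighed. Tissue homogenates (1% perchloric acid) and plasma (6% perchloric acid) were deproteinized, extracted into ethyl acetate at pH 11.8, and analysed by HPLC at 308 nm. Mean±SD, n=5.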

BCRP = assay: Immunohistochemistry of efflux proteins in brain tissue; conditions: intranasal 1.25 mg/kg, 14 days, score 0-12
P-gp = assay: as above; conditions: intranasal 1.25 mg/kg, 14 days, score 0-12
[2] = nasal NEs vs gavage HupA aqueous solution

CL/F ([1]; Brain): 42.63 ± 7.93 mL·h
CL/F ([1]; Heart): 7.26 ± 0.05 mL·h
CL/F ([1]; Kidney): 0.91 ± 0.02 mL·h
CL/F ([1]; Liver): 2.88 ± 0.15 mL·h
CL/F ([1]; Lung): 4.03 ± 0.09 mL·h
CL/F ([1]; Plasma): 9.88 ± 0.89 mL·h
CL/F ([1]; Spleen): 2.45 ± 0.03 mL·h
AUC(0-t) ([1]; brain): 28.6 ± 5.72 ng·h/mL
Cmax ([1]; brain): 15 ± 4.25 ng/mL
MRT last ([1]; brain): 1.49 ± 0.12 h
Tmax ([1]; brain): 0.5 h
half-life ([1]; brain): 1.27 ± 0.16 h
AUC(0-t) ([1]; heart): 163 ± 5.85 ng·h/mL
Cmax ([1]; heart): 163 ± 7.33 ng/mL
MRT last ([1]; heart): 1.6 ± 0.05 h
Tmax ([1]; heart): 0.5 h
half-life ([1]; heart): 2.21 ± 0.68 h
AUC(0-t) ([1]; kidney): 1350 ± 33.3 ng·h/mL
Cmax ([1]; kidney): 567 ± 40.6 ng/mL
MRT last ([1]; kidney): 2.78 ± 0.05 h
Tmax ([1]; kidney): 1 h
half-life ([1]; kidney): 2.1 ± 0.1 h
AUC(0-t) ([1]; liver): 424 ± 22.9 ng·h/mL
Cmax ([1]; liver): 256 ± 8.27 ng/mL
MRT last ([1]; liver): 1.95 ± 0.04 h
Tmax ([1]; liver): 0.5 h
AUC(0-t) ([1]; lung): 288 ± 13 ng·h/mL
Cmax ([1]; lung): 173 ± 14.1 ng/mL
MRT last ([1]; lung): 2.28 ± 0.06 h
Tmax ([1]; lung): 1 h
half-life ([1]; lung): 2.49 ± 0.13 h
AUC(0-t) ([1]; plasma): 119 ± 10.1 ng·h/mL
Cmax ([1]; plasma): 109 ± 8.99 ng/mL
MRT last ([1]; plasma): 1.31 ± 0.12 h
Tmax ([1]; plasma): 0.5 h
half-life ([1]; plasma): 1.77 ± 0.83 h
AUC(0-t) ([1]; spleen): 485 ± 5.11 ng·h/mL
Cmax ([1]; spleen): 195 ± 4.58 ng/mL
MRT last ([1]; spleen): 2.03 ± 0.06 h
Tmax ([1]; spleen): 1 h
Compound: C/C=C1\[C@H]2C=C(C)C[C@]1(N)c1ccc(=O)[nH]c1C2 [HupA Solution, huperzine A]
MRP1 protein expression (immunoreactive score) (MRP1): higher in the HupA aqueous solution group than in the blank control group
Concentration (C) of the drug in brain tissue at the same time point (order) [1, 2]: CLf-HupA-NE>CHupA-NE>CHupA aqueous solution
Duration of action in the brain (T) (order) [1, 2]: TLf-HupA-NE>THupA-NE>THupA aqueous solution
BCRP protein expression (immunoreactive score) (BCRP): higher in the HupA aqueous solution group than in the blank control group
P-gp protein expression (immunoreactive score) (P-gp): higher in the HupA aqueous solution group than in the blank control group
